Shown are actives, neighbours in structure and some others; about 2.4% of the full set was active somewhere.
LGR2 antag: inhibitors of bursicon-induced LGR2 CRE-luciferase signal, primary screen, cell-based, HEK293, CRE-luciferase reporter, bursicon stimulation; Drosophila bursicon receptor LGR2 (rickets); bursicon-stimulated, 4 h; inhibition, % at 9.99 µM; 380,000 tested, 0.35% active; AID 720647, 2013;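 active means drop in luminescence signal, shown as inhibition above about 50% in the replicate tests, limit read from the data, passing the limit was not always enough; inconclusive means probably only some replicates passing the limit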;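 further: agonist challenge used bursicon conditioned medium at about half maximal strength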
Ecoli rRNA inh: reduced GFP signal of wild-type E. coli, primary screen, bacterial rRNA inhibitor project, GFP/RFP fluorescence, OD600, single point. E. coli WT GFP vs humanized-ribosome RFP mutants, 24 h; stronger effect = lower value; DMSO median 0, no signal -100. GFP signal change (wild-type ribosome), % (concentration not given with the values). 350,000 tested, 1.6% active;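 active means significant combined selectivity score with lowered wild-type GFP, culture density cut under 30%, mutant RFP and density less affected; inactive means any of these conditions unmet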
EWS-Fli inh: EWS/Fli-driven NR0B1 reporter inhibitors, primary screen, A673 cells, NR0B1 luciferase, luminescence, MLPCN library. inhibition, % at 12.6 µM. viability-normalised. 350,000 tested, 0.67% active;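 active means mean inhibition of at least 50% after viability correction, with every replicate also passing that limit; inconclusive means mean reaches 50% but only one of two replicates passes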;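 further: firefly luciferase signal divided by Alamar Blue viability fluorescence both relative to DMSO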
E-sel inducer: E-selectin induction in HUVECs, primary screen, imaging, HUVEC, immunofluorescence imaging, single point; normalized: neutral wells 0, TNF-alpha wells 100; activation, % at 7.58 µM; 260,000 tested, 0.37% active; AID 686992, 2013;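 active means mean E-selectin-positive cell signal at least 10% of the positive control, reached in at least 60% of replicates, without over 20% cell loss; inconclusive means no rule given, readout overlaps actives, possibly toxicity-flagged; inactive means the rest, including those meeting only one limit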
Target sequence (P16581 whole entry, looked up): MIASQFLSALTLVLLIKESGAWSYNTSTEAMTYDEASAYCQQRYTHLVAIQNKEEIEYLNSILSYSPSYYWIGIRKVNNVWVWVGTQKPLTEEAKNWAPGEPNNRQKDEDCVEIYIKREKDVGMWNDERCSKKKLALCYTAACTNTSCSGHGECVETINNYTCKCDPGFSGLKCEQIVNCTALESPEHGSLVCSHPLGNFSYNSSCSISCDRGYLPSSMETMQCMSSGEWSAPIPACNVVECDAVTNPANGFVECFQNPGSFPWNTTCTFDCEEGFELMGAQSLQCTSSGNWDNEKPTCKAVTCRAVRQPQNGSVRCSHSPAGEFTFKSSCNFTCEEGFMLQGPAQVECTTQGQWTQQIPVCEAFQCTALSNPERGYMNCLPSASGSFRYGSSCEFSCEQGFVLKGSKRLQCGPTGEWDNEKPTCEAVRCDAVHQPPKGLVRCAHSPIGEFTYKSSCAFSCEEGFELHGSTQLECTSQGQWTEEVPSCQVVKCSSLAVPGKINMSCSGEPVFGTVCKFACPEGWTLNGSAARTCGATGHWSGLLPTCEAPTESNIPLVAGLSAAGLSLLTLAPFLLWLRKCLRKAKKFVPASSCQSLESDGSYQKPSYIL
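Read-out: % PE-positive cells | Test system: HUVEC | Doses: One compound dose added by pin transfer | Buffer or medium: EGM-2 over gelatin coat | Signal: Immunofluorescence imaging | Benchmarks: TNF-alpha, DMSO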
Numbers without * were called inactive; ? = inconclusive; . = no result given; ! = not confirmed by another sample.

SMILES	LGR2 antag	Ecoli rRNA inh	EWS-Fli inh	E-sel inducer
Cc1cc(C(=O)COc2ccc([N+](=O)[O-])cc2)c(C)n1C1CC1	-8	9	-67	.
COCC(=O)NC[C@@H]1CC[C@@H]2[C@@H](CN2S(=O)(=O)c2ccccc2[N+](=O)[O-])O1	.	.	9	.
O/N=C(/CCc1ccccc1)c1ccc2c(c1)OCCO2	-73	-25*	-108	0
Cc1ccc(NC(=O)c2ccc(Nc3c([N+](=O)[O-])cc([N+](=O)[O-])cc3[N+](=O)[O-])cc2)cc1	85*	1	38	.
CC1CCN(CCOCCOc2ccc(Cl)cc2Br)CC1	10	-30*	-30	.
CC(C)NC(=O)N(C)C[C@@H]1Oc2c(NC(=O)c3ccc(-c4nccs4)cc3)cccc2C(=O)N([C@@H](C)CO)C[C@@H]1C	-6	-4	-3	81*
Cc1cc2ccccc2n1CCNC(=O)Cc1ccccc1	-1	5	-1	3
COc1ccc(OCCn2c(N)nc3ccccc32)cc1	4	-23	3	0
CC(C)NC(=O)CCCn1cc([N+](=O)[O-])cn1	.	6	8	2
CCN(C[C@H]1N[C@@](C)(C(=O)OC)[C@H]2C(=O)N(Cc3ccccc3)C(=O)[C@@H]12)S(=O)(=O)c1ccc(OC)cc1	-2	-4	-2	.
CCN(CC(=O)NC(=O)NCc1ccccc1)Cc1ccccc1	-18	-23*	-2	0
Cc1noc(C)c1NC(=O)N(C)C[C@H]1OCCCC[C@@H](C)Oc2ccc(NS(=O)(=O)c3ccc(Cl)cc3)cc2C(=O)N([C@H](C)CO)C[C@@H]1C	-14	1	-15	.
CCCCn1nc(NC(=O)CC(C)C)c2cc3cc(OC)ccc3nc21	-3	8	14	56*
CC1CC(C)(C)NC(=S)N1CCCC(=O)Nc1ccc(Br)cc1 (stereo unspecified)	0	-37*	15	7
Cc1ccc(NC(=O)c2cc3c(s2)CCCC3)cc1S(=O)(=O)Nc1ccccc1Cl	20	.	.	.
CCOC(=O)c1ccc(NC(=O)O[C@H]2[C@H](OC(=O)Nc3ccccc3)[C@@H](OC(=O)Nc3ccccc3)[C@@H](OC)O[C@@H]2CO)cc1	.	.	-13	.
O=C(c1cc(-c2ccc(Cl)cc2Cl)on1)N1CCCC1	75*	0	55*	1
O=C(NNC(=O)c1ccccc1O)c1cc2ccccc2o1	-14	-31*	-41	0
C[C@@H]1CN([C@H](C)CO)C(=O)c2cc(NC(=O)Nc3cccc4ccccc34)ccc2O[C@H]1CN(C)CC1CCCCC1	-17	1	22	6
O=C(N[C@@H]1CC[C@@H](CCNS(=O)(=O)c2ccccc2)O[C@@H]1CO)c1cccnc1	12	3	-6	1
CC(=O)N1CC(C)Sc2ccc(S(=O)(=O)NCCc3ccccc3)cc21 (stereo unspecified)	-14	-25*	.	.
C=CCn1c(CCSCc2ccc(OC)c(C)c2)n[nH]c1=S	10	-19*	5	0
Cc1cc(C(=O)CSc2n[nH]c(-c3ccccc3F)n2)c(C)n1Cc1cccs1	0	.	.	.
COc1ccc(Nc2ccccc2N)cc1	.	.	39	37*
O=C(N/N=C/c1cccnc1)c1cccc(Cl)c1	-40	18	5	0
SMILES	LGR2 antag	Ecoli rRNA inh	EWS-Fli inh	E-sel inducer
CN1C(=O)c2cc(NC(=O)c3cccc(F)c3)ccc2OC[C@@H]2O[C@@H](CC(=O)N3CCc4ccccc4C3)CC[C@@H]21	5	-10	24	0
CC(=O)[C@@]1(O)Cc2c(O)c3c(c(O)c2[C@H](O[C@H]2C[C@H](N)[C@H](O)[C@H](C)O2)C1)C(=O)c1ccccc1C3=O	98*	73	59*	3
CCCOc1ccc(C(=O)C(CN2CCCC2)c2ccccc2)cc1 (stereo unspecified)	27	-27	61*	.
C[C@@H]1CN([C@@H](C)CO)C(=O)c2cc(NC(=O)CCN3CCOCC3)ccc2O[C@@H]1CN(C)S(=O)(=O)c1cccs1	-11	-2	1	0
COc1ccc(CCN(C)C(=O)c2cc(-c3ccc(C)cc3)nc3ccccc23)cc1OC	-16	-7	-2	0
CCCCNC(=O)CCCCn1c(=S)[nH]c2c([nH]c3ccc(OC)cc32)c1=O	-3	-6	9	0
O=C(C[C@@H]1CC[C@@H]2[C@H](COC[C@H](O)CN2C(=O)Nc2cc(Cl)cc(Cl)c2)O1)N1CCOCC1	-14	-51	-7	0
CCC(=O)N1CC2(CCN(C(=O)Nc3c(C)noc3C)CC2)c2c([nH]c3cc(OC)ccc23)[C@H]1CO	-17	4	-6	0
CN(C)c1ccc(/C=N/Nc2cccc(C(=O)O)c2)cc1	87*	-10	4	0
Cc1cc([N+](=O)[O-])nn1CC(=O)NCCCN1CCOCC1	13	-11	7	27*
C[C@@H]1CCCCO[C@H](CN(C)CC2CCCCC2)[C@H](C)CN([C@H](C)CO)C(=O)c2cc(NC(=O)Nc3cccc4ccccc34)ccc2O1	-6	-3	87*	4
CC[N+]1=C(C)C(C)(C)c2cc(C)ccc21	56*	-39	28	169*
CO[C@@H]1CN(C)C(=O)c2ccc(NS(=O)(=O)c3ccc(-c4ccccc4)cc3)cc2OC[C@H](C)NC[C@H]1C	10	5	0	0
O=C1NC(=O)/C(=C\c2ccc(OCc3cccc(C(=O)O)c3)c(Cl)c2)N1	83*	-30	25	.
CCn1c(SCC(=O)N2CCCCC2)nc2c(c1=O)SCC2	7	6	0	0
CC(C)(C)S(=O)N1Cc2cc(C(=O)O)nc(-c3cccc(C#CCC4CCCC4)c3)c2[C@H]1CCO (stereo partly specified)	.	-8	.	.
Cc1ccc(C#N)c(SCc2nnc(-c3ccc(Cl)cc3)o2)n1	66*	.	.	.
O=C(O)CCSc1nc2ccccc2n1-c1ccccc1	-11	-24*	11	0
COc1cc(OC)nc(Oc2ccccc2C(=O)Oc2ccc(Cl)cc2)n1	7	-14	14	.
CC(C)CCN(C(=O)Nc1ccc(Cl)cc1)C1CCN(C(C)C)CC1	-11	-35*	14	2

Compound activity as filed in PubChem BioAssay.
